The text below walks through data of the RNAGym collection of RNA variant scans (doi:10.1126/science.aae0568).

This sample holds only a part of the variants without activity.

B1: tRNA (parent)
chain: GUUCCGUUGGCGUAAUGGUAACGCGUCUCCCUCCUAAGGAGAAGACUGCGGGUUCGAGUCCCGUACGGAACG

The series covers variants of B1. The series can be described thus: yeast fitness relative to wild type (ratio to wild type); higher = fitter; tRNA-Arg(CCU), competitive growth, 37 C, YPD. The method in brief: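 Variants of the tRNA-Arg(CCU) gene, chemically synthesised with a 3% per-site mutation rate at 69 sites, were placed at the native genomic locus in Saccharomyces cerevisiae. The pooled strains were competed in YPD at 37°C for 24 hours in six parallel replicates. Gene amplicons from the start population and from each end population were read by 100-nucleotide paired-end sequencing. Darwinian fitness relative to wild type came from changes in genotype frequencies; genotypes needed ≥ 100 starting reads, and estimates < 0.5 were set to 0.5.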
In the case of U3C C22A C33A, the yeast fitness is no more than 0.5.
As for G23A G39C A40U G68A, the figure is no more than 0.5; as for G25A C30G A57G, 0.582.
For the variant G18A G44A U54C G58A G67U, the yeast fitness is no more than 0.5.
With C29U C49A G68C the figure was 0.584; with G17C U64C, 0.845; with U16A U28G U47G U54A, 0.56.
For U3C A21G C46A G56A, the yeast fitness was no more than 0.5.
As for U16A A20G, the figure is 0.961.
As for A15U U28A G38A G52C C60G, the figure is no more than 0.5; as for A21C G23A C46G U53C, 0.698; as for C29U C61G A65U, no more than 0.5.
With U2A U16A the figure was 0.989; with C30A C55G, 0.596; with G9C G12A, 0.629.
On to C5A C31U G68A, for which the yeast fitness turned out to be 0.639.
With U2A C24A A36G A45G the figure was no more than 0.5; with G9A U59C A69U, 0.776; with G9A A36G A43G, 0.748.
With U3G C4A A40U A57G C62U the figure was no more than 0.5; with C22G U28A C31G C55A G68C, 0.539; with G6A G25C C33U G48A G63A, no more than 0.5.
With U19A G39A G63C the figure was no more than 0.5.
In the case of C4U A20U A40U, the yeast fitness was determined as 0.646.
With U59C C61G the figure was 0.588; with C5A G10C G17A A40U U64C, 0.582.
For the variant U2G A37C C49U A70C, the yeast fitness was no more than 0.5.
With A43G G51A the figure was 0.853; with G10A C22A A43G C55A, no more than 0.5.
Regarding C4G G18C G51A, the yeast fitness was no more than 0.5.
With C4G U35C G39A C62A the figure was 0.511.
As for U2A G6A A40U C46A, the figure is 0.596; as for C22A A37G, 0.823.
With G52A A65G the figure was 0.86; with G23A C24G G25A G48A, no more than 0.5; with U2G U54C C62G A70U, no more than 0.5.
As to C49U U59A, the yeast fitness turned out to be 0.852.
As for U19A C27U U59A A65C G67U, the figure is 0.575; as for U7C, 1.01.
As to G18A A57U, the yeast fitness was found to be 0.588.
As for U13G C24G, the figure is 0.539; as for C33U G50C A70U, no more than 0.5.
As for G6C G10C A40G A42U, the figure is no more than 0.5; as for C24G G41A G51A G56C, 0.556.
As for A43C G50C, the yeast fitness was 0.593.
As for U2A G52C, the figure is 0.65; as for C4G U26C C46U, 0.702.
As for A14G G17C G58C, the figure is no more than 0.5; as for C27G G52A C60G A69U A70C, 0.514.
With C5U U26A A65U G68U the figure was 0.548; with A15G G25C G48C, 0.576.
U26C U32C U47C G50A C61U U64A: the yeast fitness is no more than 0.5.
As for U3C C34U, the figure is 0.789; as for C66A G67A, 0.557.
With C27U C55U G56A A57C the figure was 0.526; with C33U A43G C62G, no more than 0.5; with C4U C55U A69U, 0.745.
With C4G G38A C55U, the yeast fitness was no more than 0.5.
With C27G C33U A45U the figure was 0.568; with A45U A57G G67A, 0.598.
With U8A C27A, the yeast fitness was 0.625.
As for C5G A20C C24U G68A, the figure is no more than 0.5; as for C5U A40U G44A C61A, no more than 0.5.
As for A15C C24G A40U G44A, the figure is no more than 0.5; as for C4G C5U A65G A70C, no more than 0.5.
As to C5U A40G A43G C55U, the yeast fitness was no more than 0.5.
With C4G G9C C22A G68U the figure was no more than 0.5.
With C4U G12C C27U the figure was 0.535; with A14C U16A C27G C55U, 0.539; with C11U U53G, 0.608.
As for C24G A36C A37G A70C, the figure is no more than 0.5.
Take A20G C33A G44A: the yeast fitness was 0.535.
Take U2A A45C C55A: the yeast fitness was no more than 0.5.
As for C29G A37G G67C, the figure is 0.672.
With U26A G68C the figure was 0.82; with C22G C30U, 0.817.
As for G18A G56A, the figure is 0.705; as for C5U U32A, 0.789.
In the case of G9A C29U A43G G68U, the yeast fitness was 0.527.
With U2G G6A C27U A36U C61U C62G the figure was no more than 0.5; with U16A C30U A40C, no more than 0.5; with U2A G12C C29U C33G, no more than 0.5.
With U3C C27G C33G A42G A45G the figure was no more than 0.5; with C27G A42C A70U, no more than 0.5; with C22G G63C G68U, 0.52.
With U2C A15C C55G A57C C66A the figure was no more than 0.5; with C5A A15G C34U A40C G56A G63A, no more than 0.5.
Take C24U C49G G56C G58A: the yeast fitness turned out to be 0.57.
With G12A A15C C62U C66G A70G the figure was 0.562; with U3C A43G, 0.999.
With U8A A15C U26A C33A C61A U64A the figure was no more than 0.5; with C27A G51A A70G, no more than 0.5; with A21U C29G C49G A70U, no more than 0.5.
As for C46G C49A, the figure is 0.7.
For the variant U16A C60U U64C A65C, the yeast fitness was no more than 0.5.
With U8A C27U A42G C62G G68A the figure was no more than 0.5; with C31U A36U A45C C46G G48C, 0.53; with A15C U16G A21C C24A U32A A45C, no more than 0.5.
With U3C U13G A70G the figure was 0.698.
As for C5G G17C A42U G52A G67U, the figure is no more than 0.5; as for U28A U47C, 0.858.
For C11U C31G C46G, the yeast fitness stood at 0.673.
With U3A A57G A69U the figure was 0.983; with U7C G63A, 0.856.
As for U7A G10A C27A C30G G41C, the figure is no more than 0.5; as for U3C U47C C49U G51A, no more than 0.5.
Turning to U3C A36U, the yeast fitness was determined as 0.656.
As for U3A A15G U47G, the figure is 0.794; as for A40C C46A C61G A69G, no more than 0.5.
As for G25C C55A, the figure is 0.68; as for U19C C49A C62A, no more than 0.5.
U7C A43G: the yeast fitness worked out at 0.841.
With G10C C11U C30G G48A U54A G68U the figure was no more than 0.5.
With U2A C11G U28A A65G the figure was no more than 0.5; with C24G A42U A45C, no more than 0.5.
With C11G A21U C24G G51A the figure was no more than 0.5; with G12A U28A C55G, no more than 0.5.
Regarding G12C A45G A65G, the yeast fitness worked out at 0.548.
For the variant G6A G25C, the yeast fitness amounted to 0.866.
As for A21U C27G C33U C34A C61U, the figure is no more than 0.5; as for G6A A36G G48A, 0.59; as for C31U C49G C61A, no more than 0.5.
As for U8C C30A C46G U54A U64A G68A, the figure is no more than 0.5; as for G41C A43G, 0.898; as for C34G A42G C66U, 1.03.
With C11U G56C C62U G68U the figure was no more than 0.5; with C30A G63A, 0.83; with G44A A70G, 0.919.
Consider A42U A57C C61U A65U, for which the yeast fitness is 0.58.
With G52A G56U A70U the figure was no more than 0.5; with C30U U54C A57C, no more than 0.5.
As for G6A G23C C49G U53G A57G, the figure is 0.567; as for A15C C30A A69C, no more than 0.5; as for U16A A43U, 1.14.
With U7C C24U C31A A42G U54A C55G the figure was no more than 0.5.
As to U19C G25A A37U C62A U64C, the yeast fitness was no more than 0.5.
With C22A C29U G56A C60G the figure was no more than 0.5.
As for A40U A42U A65C, the figure is 0.747; as for G10A C60A, 0.691; as for U28G C29A G56A, no more than 0.5.
With U2G C11G A20U C22U C34U C49A G52A the figure was no more than 0.5; with G38C A43G C49G G51A, no more than 0.5.
U19A A36U A45U C49U U64A A70U: the yeast fitness came to 0.788.
With C33U C34G C66U the figure was 0.542; with A14U G23A A36G, no more than 0.5; with U32C G38C, 0.742.
As for G38A C61U, the figure is 0.931; as for C31U A40C A65C, 0.817.
With C4G G18C C30A the figure was no more than 0.5; with C5A A21C C34G C60G A70G, no more than 0.5.
Turning to A14G A42U C62A, the yeast fitness is no more than 0.5.
With A14G C49G C66U the figure was 0.526.
Regarding U7A C31G U64A C66U G68C A69G, the yeast fitness is no more than 0.5.
As for G10A C11G C31U A37C, the figure is no more than 0.5; as for U32C A57C, 0.659; as for C4U C55U U59G, 0.587.
With U3C A14U A20C C30G G58A A65G the figure was no more than 0.5; with G63C A65C, 0.638; with G10C G12A U16A C30U, no more than 0.5.
As for U7C G10A G41C U64G A65C, the figure is no more than 0.5.
Consider A21G C22U A45C, for which the yeast fitness stood at 0.539.
As for U3G C11A G52A C66G G68C, the figure is no more than 0.5.
With C27A C49G U53A C62A the figure was 0.571; with A15C C22A G25C U28A A36U U54C A57C, no more than 0.5; with U2A C31G A65U A69C, no more than 0.5.
With U2G C22G U28A C31G C55A G68C the figure was no more than 0.5.
With G23U A45G, the yeast fitness came to 0.579.
